Columns and labels:
[1] = molecular target: Metabotropic glutamate receptor 3 (Rattus norvegicus) (UniProt P31422); assay: Antagonistic activity against Glutamate receptor in rat spinal cord at concentration of 10 uM.; assay type: functional, tissue-based
Summary of the method: (§1)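 Neonatal rat spinal cord, hemisected sagittally, superfused at 1 mL/min with oxygenated Krebs-Henseleit medium containing 0.5% urethane at room temperature. Agonists were given in 2-mL doses in the superfusate. Antagonist was superfused continuously for at least 15 min before agonist retesting. Read-out was ventral root depolarization (DC potential, ventral root vs cord body), measured as amplitude and area of response.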

[2] = molecular target: Metabotropic glutamate receptor 3 (Rattus norvegicus) (UniProt P31422); assay: Antagonistic activity against Glutamate receptor in rat spinal cord at concentration of 5 uM.; assay type: functional, tissue-based; summary of the method: as §1
Substance-P receptor = Substance-P receptor (Rattus norvegicus, UniProt P14600); assay: Histamine releasing activity of Substance P from isolated rat peritoneal mast cells; assay type: functional
Summary of the method: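 Histamine release from isolated rat peritoneal mast cells, method of Fretwell et al. Dose-response curves were built over a range of concentrations, and EC50 values were calculated from the curves.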

[3] = molecular target: Substance-P receptor (Cavia porcellus) (UniProt P30547); assay: In vitro inhibition of substance P (6-11) hexapeptide induced contractions of the guinea pig ileum at 5 uM.; assay type: tissue-based
Summary of the method: (§2)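 Agonist (SP or SP(6-11)-hexapeptide) dose-response curves on a 3-min cycle with 1-min contact, then washout. Dose ratio = agonist EC50 with antagonist / EC50 alone. At least two preparations per compound; ratios below 2 taken as insignificant.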

[4] = molecular target: Substance-P receptor (Cavia porcellus) (UniProt P30547); assay: In vitro inhibition of substance P induced contractions of the guinea pig ileum at 10 uM.; assay type: tissue-based; summary of the method: as §2
[5] = molecular target: Substance-P receptor (Cavia porcellus) (UniProt P30547); assay: In vitro inhibition of substance P induced contractions of the guinea pig ileum at 5 uM.; assay type: tissue-based; summary of the method: as §2
[6] = molecular target: Substance-P receptor (Cavia porcellus) (UniProt P30547); assay: In vitro inhibition of substance P (6-11) hexapeptide induced contractions of the guinea pig ileum at 10 uM.; assay type: tissue-based; summary of the method: as §2
[7] = Antagonistic activity against Glutamate receptor in rat spinal cord at concentration of 50 uM.
[8] = molecular target: Substance-P receptor (Rattus norvegicus) (UniProt P14600); assay: Antagonistic activity against Substance P receptor in rat spinal cord at concentration of 5 uM.
[9] = tested on: muscarinic acetylcholine receptor (Rattus norvegicus); assay: Antagonistic activity against Carbachol receptor in rat spinal cord at concentration of 5 uM.
[10] = molecular target: Substance-P receptor (Rattus norvegicus) (UniProt P14600); assay: Antagonistic activity against Substance P receptor in rat spinal cord at concentration of 10 uM.
[11] = molecular target: Substance-P receptor (Rattus norvegicus) (UniProt P14600); assay: Antagonistic activity against Substance P receptor in rat spinal cord at concentration of 50 uM.
[12] = tested on: muscarinic acetylcholine receptor (Rattus norvegicus); assay: Antagonistic activity against Carbachol receptor in rat spinal cord at concentration of 10 uM.
[13] = molecular target: Substance-P receptor (Rattus norvegicus) (UniProt P14600); assay: Antagonistic activity against Substance P(6-11) receptor in rat spinal cord at concentration of 5 uM.
[14] = molecular target: Substance-P receptor (Rattus norvegicus) (UniProt P14600); assay: Antagonistic activity against Substance P(6-11) receptor in rat spinal cord at concentration of 10 uM.
[15] = molecular target: Substance-P receptor (Rattus norvegicus) (UniProt P14600); assay: Antagonistic activity against Substance P(6-11) receptor in rat spinal cord at concentration of 50 uM.
[16] = molecular target: Metabotropic glutamate receptor 3 (Rattus norvegicus) (UniProt P31422); assay: Antagonistic activity against Glutamate receptor in rat spinal cord at concentration of 50 uM.; assay type: functional, tissue-based; summary of the method: as §1
[17] = molecular target: Substance-P receptor (Cavia porcellus) (UniProt P30547); assay: Antagonistic activity against Substance P receptor in guinea pig ileum at concentration of 1 uM.; assay type: functional, tissue-based
Summary of the method: (§3)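 Distal ileum from Dunkin-Hartley guinea pigs (300-350 g, both sexes), held in a 5-mL bath of Krebs solution at 37 °C gassed with 95% O2/5% CO2. Agonist dose-response curves ran on a 3-min cycle with 1-min contact, then washout. Dose ratio = agonist EC50 with antagonist / EC50 alone. At least two preparations per compound; ratios below two were taken as insignificant.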

[18] = molecular target: Substance-P receptor (Cavia porcellus) (UniProt P30547); assay: Antagonistic activity against Substance P(6-11) receptor in guinea pig ileum at concentration of 1 uM.; assay type: functional, tissue-based; summary of the method: as §3
[19] = tested on: muscarinic acetylcholine receptor (Rattus norvegicus); assay: Antagonistic activity against Carbachol receptor in rat spinal cord at concentration of 50 uM.
[20] = molecular target: Metabotropic glutamate receptor 3 (Rattus norvegicus) (UniProt P31422); assay: Antagonistic activity against Glutamate receptor in rat spinal cord at concentration of 0.5 uM.; assay type: functional, tissue-based; summary of the method: as §1
[21] = molecular target: Metabotropic glutamate receptor 3 (Rattus norvegicus) (UniProt P31422); assay: Antagonistic activity against Glutamate receptor in rat spinal cord at concentration of 1.0 uM.; assay type: functional, tissue-based; summary of the method: as §1
[22] = molecular target: Metabotropic glutamate receptor 3 (Rattus norvegicus) (UniProt P31422); assay: Antagonistic activity against Glutamate receptor in rat spinal cord at concentration of 10.0 uM.; assay type: functional, tissue-based; summary of the method: as §1
[23] = molecular target: Metabotropic glutamate receptor 3 (Rattus norvegicus) (UniProt P31422); assay: Antagonistic activity against Glutamate receptor in rat spinal cord at concentration of 5.0 uM.; assay type: functional, tissue-based; summary of the method: as §1
[24] = molecular target: Metabotropic glutamate receptor 3 (Rattus norvegicus) (UniProt P31422); assay: Antagonistic activity against Glutamate receptor in rat spinal cord at concentration of 50.0 uM.; assay type: functional, tissue-based; summary of the method: as §1
[25] = molecular target: Substance-P receptor (Cavia porcellus) (UniProt P30547); assay: Antagonistic activity against Substance P receptor in guinea pig ileum at concentration of 0.5 uM.; assay type: functional, tissue-based; summary of the method: as §3
[26] = molecular target: Substance-P receptor (Cavia porcellus) (UniProt P30547); assay: Antagonistic activity against Substance P receptor in guinea pig ileum at concentration of 1.0 uM.; assay type: functional, tissue-based; summary of the method: as §3
[27] = molecular target: Substance-P receptor (Cavia porcellus) (UniProt P30547); assay: (§4) Antagonistic activity against Substance P receptor in guinea pig ileum at concentration of 10.0 uM.; assay type: functional, tissue-based; summary of the method: as §3
[28] = molecular target: Substance-P receptor (Cavia porcellus) (UniProt P30547); assay: (§5) Antagonistic activity against Substance P receptor in guinea pig ileum at concentration of 5.0 uM.; assay type: functional, tissue-based; summary of the method: as §3
[29] = molecular target: Substance-P receptor (Cavia porcellus) (UniProt P30547); assay: as §4; assay type: functional, tissue-based; summary of the method: as §3; remark: listed apart in the source
[30] = molecular target: Substance-P receptor (Cavia porcellus) (UniProt P30547); assay: Antagonistic activity against Substance P(6-11) receptor in guinea pig ileum at concentration of 0.5 uM.; assay type: functional, tissue-based; summary of the method: as §3
[31] = molecular target: Substance-P receptor (Cavia porcellus) (UniProt P30547); assay: Antagonistic activity against Substance P(6-11) receptor in guinea pig ileum at concentration of 1.0 uM.; assay type: functional, tissue-based; summary of the method: as §3
[32] = molecular target: Substance-P receptor (Cavia porcellus) (UniProt P30547); assay: as §5; assay type: functional, tissue-based; summary of the method: as §3; remark: listed apart in the source

Sequence of Substance-P receptor (Rattus norvegicus) (P14600 whole entry, looked up): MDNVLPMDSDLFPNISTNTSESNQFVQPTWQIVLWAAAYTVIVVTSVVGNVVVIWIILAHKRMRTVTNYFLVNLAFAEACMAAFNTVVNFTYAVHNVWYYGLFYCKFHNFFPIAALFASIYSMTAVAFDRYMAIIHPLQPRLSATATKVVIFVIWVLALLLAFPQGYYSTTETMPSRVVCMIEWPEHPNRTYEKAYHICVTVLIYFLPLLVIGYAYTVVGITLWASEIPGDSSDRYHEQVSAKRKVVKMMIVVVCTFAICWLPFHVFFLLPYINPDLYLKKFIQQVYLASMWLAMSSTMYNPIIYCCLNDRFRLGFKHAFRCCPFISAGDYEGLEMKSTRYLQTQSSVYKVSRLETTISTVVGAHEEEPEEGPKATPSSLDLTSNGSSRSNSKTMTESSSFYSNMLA
Sequence of Substance-P receptor (Cavia porcellus) (P30547 whole entry): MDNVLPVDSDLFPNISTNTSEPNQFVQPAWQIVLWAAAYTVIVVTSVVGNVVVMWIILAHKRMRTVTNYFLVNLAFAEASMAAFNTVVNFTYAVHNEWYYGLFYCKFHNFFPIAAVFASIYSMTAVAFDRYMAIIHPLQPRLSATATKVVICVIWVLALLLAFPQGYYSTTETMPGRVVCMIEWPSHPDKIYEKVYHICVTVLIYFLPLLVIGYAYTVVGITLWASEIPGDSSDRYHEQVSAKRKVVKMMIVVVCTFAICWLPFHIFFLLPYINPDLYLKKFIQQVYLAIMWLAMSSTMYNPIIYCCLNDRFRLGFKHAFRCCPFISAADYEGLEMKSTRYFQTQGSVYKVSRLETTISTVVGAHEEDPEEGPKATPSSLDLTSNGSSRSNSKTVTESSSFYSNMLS
Sequence of Metabotropic glutamate receptor 3 (Rattus norvegicus) (P31422 23-879 limits assumed): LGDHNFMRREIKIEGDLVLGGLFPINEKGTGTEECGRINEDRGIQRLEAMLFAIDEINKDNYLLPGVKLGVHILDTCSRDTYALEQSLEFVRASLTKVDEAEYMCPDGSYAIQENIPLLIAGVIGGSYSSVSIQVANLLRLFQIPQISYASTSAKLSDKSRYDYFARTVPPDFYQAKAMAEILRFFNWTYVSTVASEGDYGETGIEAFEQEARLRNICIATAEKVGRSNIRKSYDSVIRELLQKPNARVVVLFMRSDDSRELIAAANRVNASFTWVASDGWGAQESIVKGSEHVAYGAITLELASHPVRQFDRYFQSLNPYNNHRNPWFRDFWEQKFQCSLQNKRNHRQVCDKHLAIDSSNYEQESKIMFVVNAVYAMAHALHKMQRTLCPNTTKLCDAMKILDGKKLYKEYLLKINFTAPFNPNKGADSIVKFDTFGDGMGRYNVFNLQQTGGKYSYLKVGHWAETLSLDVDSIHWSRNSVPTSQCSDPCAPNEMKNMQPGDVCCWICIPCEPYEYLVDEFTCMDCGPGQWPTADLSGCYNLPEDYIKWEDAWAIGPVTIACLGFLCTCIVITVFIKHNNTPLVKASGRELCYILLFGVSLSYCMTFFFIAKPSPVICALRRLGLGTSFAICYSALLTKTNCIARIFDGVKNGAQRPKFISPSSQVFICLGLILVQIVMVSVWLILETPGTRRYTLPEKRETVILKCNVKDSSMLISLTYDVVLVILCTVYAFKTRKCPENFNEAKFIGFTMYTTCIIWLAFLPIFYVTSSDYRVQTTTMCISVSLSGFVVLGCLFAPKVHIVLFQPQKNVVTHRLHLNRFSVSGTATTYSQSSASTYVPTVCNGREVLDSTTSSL
Sequence of Substance-P receptor (P14600 whole entry): as the sequence (P14600 whole entry, looked up) above

Row | Structure (SMILES) | Change in amplitude response [1] [%] | IC50 (Substance-P receptor) [µM] | Activity [3] [dose ratio] | Activity [5] [dose ratio] | Change in amplitude response [10] [%] | Change in amplitude response [11] [%] | Change in amplitude response [12] [%] | Change in amplitude response [14] [%] | Change in amplitude response [15] [%] | Change in amplitude response [20] [%] | Change in amplitude response [21] [%] | Change in amplitude response [22] [%] | Change in amplitude response [23] [%] | further results
1 | COC(=O)[C@H](CCSC)NC(=O)[C@H](CC(C)C)NC(=O)[C@@H](Cc1c[nH]c2ccccc12)NC(=O)[C@H](Cc1ccccc1)NC(=O)[C@@H](Cc1ccccc1)NC(=O)[C@H](CCCN=C(N)N)NC(=O)[C@H](CC(N)=O)NC(=O)C1CCCN1C(=O)[C@H](CCCCNC(=O)OCc1ccccc1)NC(=O)C1CCCN1C(=O)[C@H](CCCN=C(N)N)NC(=O)OCc1ccccc1 (stereo in doubt) | -1 | 0.6 | 3.2 | 14 | 3 | -37 | -51 | -75 | -85 |  |  |  |  | Change in amplitude response [2]: -3%; Activity [4]: 31.1 dose ratio; Activity [6]: 11.1 dose ratio; Change in amplitude response [7]: 20%; Change in amplitude response [8]: -29%; Change in amplitude response [9]: -52%; Change in amplitude response [13]: -73%
2 | COC(=O)[C@H](CCSC)NC(=O)[C@H](CC(C)C)NC(=O)[C@@H](Cc1c[nH]c2ccccc12)NC(=O)[C@H](Cc1ccccc1)NC(=O)[C@@H](Cc1ccccc1)NC(=O)[C@H](CCCN=C(N)N)NC(=O)[C@H](CC(N)=O)NC(=O)OC(C)(C)C | -3 | 500 | 16 | 2.1 | 15 | -17 | -26 | -56 | -79 |  |  |  |  | Change in amplitude response [16]: 11%; Activity [17]: < 2 dose ratio; Activity [18]: 4.4 dose ratio; Change in amplitude response [19]: -40%
3 | COC(=O)[C@@H](CCSC)NC(=O)[C@H](CC(C)C)N(C)C(=O)CN(C)C(=O)[C@H](Cc1ccccc1)NC(=O)[C@@H](Cc1ccccc1)NC(=O)[C@H](CCC(N)=O)NC(=O)[C@H](CCC(N)=O)NC(=O)C1CCCN1C(=O)[C@H](CCCCNC(=O)OCc1ccccc1)NC(=O)C1CCCN1C(=O)[C@H](CCCN=C(N)N)NC(=O)OCc1ccccc1 (stereo in doubt) |  |  |  |  |  |  |  |  |  | 6 | 0 | -35 | 0 | 
4 | COC(=O)[C@@H](CCSC)NC(=O)[C@@H](CC(C)C)SCCNC(=O)[C@@H](Cc1ccccc1)NC(=O)[C@H](Cc1ccccc1)NC(=O)[C@H](CCC(N)=O)NC(=O)[C@H](CCC(N)=O)NC(=O)[C@H]1CCCN1C(=O)[C@H](CCCCNC(=O)OCc1ccccc1)NC(=O)[C@H]1CCCN1C(=O)[C@H](CCCN=C(N)N)NC(=O)OCc1ccccc1 |  |  |  |  |  |  |  |  |  | -7 | -12 | -31 | -23 | Change in amplitude response [24]: -25%; Activity [25]: 2.4 dose ratio; Activity [26]: 3.4 dose ratio; Activity [27]: 52 dose ratio; Activity [28]: 38 dose ratio; Activity [29]: 52 dose ratio; Activity [30]: 4.2 dose ratio; Activity [31]: 20.1 dose ratio; Activity [32]: 38 dose ratio
